Measurements of several laboratories.
Lines come from different studies, so protocols differ.
Target: Peroxisome proliferator-activated receptor alpha (PPARA, Homo sapiens, UniProt Q07869)
One construct used (Q07869 1-468): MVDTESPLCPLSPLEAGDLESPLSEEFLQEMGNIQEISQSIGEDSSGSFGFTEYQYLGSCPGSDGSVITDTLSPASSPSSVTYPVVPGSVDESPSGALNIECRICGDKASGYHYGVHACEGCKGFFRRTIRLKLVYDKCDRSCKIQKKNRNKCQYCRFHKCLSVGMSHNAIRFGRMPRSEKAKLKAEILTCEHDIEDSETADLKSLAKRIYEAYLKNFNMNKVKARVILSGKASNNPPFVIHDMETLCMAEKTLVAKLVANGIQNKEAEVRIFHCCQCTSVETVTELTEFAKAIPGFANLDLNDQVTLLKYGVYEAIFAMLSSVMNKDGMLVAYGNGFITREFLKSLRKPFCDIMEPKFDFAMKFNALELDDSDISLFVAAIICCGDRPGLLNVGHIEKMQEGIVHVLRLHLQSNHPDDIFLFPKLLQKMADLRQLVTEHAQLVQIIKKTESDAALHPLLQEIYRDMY

SMILES	observed	action	method	measurement	value
CC(C)(Oc1ccc(C(=O)c2ccc(Cl)cc2)cc1)C(=O)O	reporter gene	agonist	luciferase	EC50	47.1 µM
O=C(Nc1ccc(OCCF)cc1)c1cc([N+](=O)[O-])ccc1Cl	enzyme activity in cells	inhibitor	–	IC50	> 2 µM
Cc1c(C)n(Cc2ccc(-c3ccccc3C(=O)O)cc2)c2ccc(C(=O)N[C@@H](C)c3ccc(C(C)(C)C)cc3)cc12	ligand displacement	–	TR-FRET	Ki	0.594 µM
C=CCc1ccc(O)c(-c2cc(CC=C)ccc2O)c1	ligand displacement	–	TR-FRET	Ki	3.38 µM
CCCCCC#CCC#CCC#CCC#CCCCC(=O)O	reporter gene	agonist	luciferase	EC50	0.99 µM
C=CCc1ccc(O)c(-c2ccc(O)c(CC=C)c2)c1	ligand displacement	–	TR-FRET	Ki	4.6 µM
O=C(Nc1ccc(Oc2ncccn2)cc1C(=O)O)c1ccc(Cl)cc1Cl	ligand displacement	–	TR-FRET	IC50	11.9 µM
Cc1ccc(C)c(OCCCC(C)(C)C(=O)O)c1	reporter gene	agonist	luciferase	EC50	58 µM
O=C(Nc1ccc(CCF)cc1)c1cc([N+](=O)[O-])ccc1Cl	enzyme activity in cells	inhibitor	–	IC50	> 2 µM
CC1(C)C=Cc2c(cc3oc(-c4ccccc4)c(O)c(=O)c3c2O)O1	ligand displacement	–	TR-FRET	Ki	3.3 µM
